Measurements from different studies.
Compare with care: the assays were run in different laboratories.
Target: NUAK family SNF1-like kinase 1 (NUAK1, Homo sapiens, UniProt O60285)
Sequence (O60285 1-661, as in one of the studies): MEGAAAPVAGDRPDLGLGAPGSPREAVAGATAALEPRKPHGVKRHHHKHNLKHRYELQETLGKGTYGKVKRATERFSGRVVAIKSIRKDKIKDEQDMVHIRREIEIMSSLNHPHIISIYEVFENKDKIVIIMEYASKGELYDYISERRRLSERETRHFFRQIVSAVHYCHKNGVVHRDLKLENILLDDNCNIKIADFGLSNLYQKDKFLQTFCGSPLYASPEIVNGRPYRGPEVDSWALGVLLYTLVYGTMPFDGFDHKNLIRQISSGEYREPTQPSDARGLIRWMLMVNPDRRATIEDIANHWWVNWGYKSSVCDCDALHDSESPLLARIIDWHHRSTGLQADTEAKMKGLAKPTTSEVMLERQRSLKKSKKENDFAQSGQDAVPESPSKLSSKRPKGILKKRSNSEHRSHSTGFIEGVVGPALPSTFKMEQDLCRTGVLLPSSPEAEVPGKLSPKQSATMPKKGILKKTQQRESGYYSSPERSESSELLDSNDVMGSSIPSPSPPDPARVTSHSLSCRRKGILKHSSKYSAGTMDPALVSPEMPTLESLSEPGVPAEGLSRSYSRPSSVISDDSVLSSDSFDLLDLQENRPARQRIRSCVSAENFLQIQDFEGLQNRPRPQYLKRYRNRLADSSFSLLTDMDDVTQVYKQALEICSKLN

SMILES | observed | mode | technique | tested at | endpoint | value
CCCCC(=O)Nc1ccc(-c2ccc3ncn(CCC)c(=O)c3c2)cn1 | binding |  | competition with immobilised ligand | 0.5 µM | remaining binding | 73%
C#Cc1cc(-c2cc(Nc3nc(N[C@@H](C)c4ccc(F)cn4)ncc3Cl)n[nH]2)ccc1C=O | enzyme activity | inhibitor |  | 0.2 µM | inhibition | 17.1%
C=CC(=O)N1CCC([C@@H]2CCNc3c(C(N)=O)c(-c4ccc(Oc5ccccc5)cc4)nn32)CC1 | enzyme activity | inhibitor |  | 1 µM | inhibition | 2%
CC(C)S(=O)(=O)c1ccc2nccc(Nc3ccc4sc(C5CCCC5)nc4c3)c2c1 | enzyme activity | inhibitor |  | 1 µM | activity vs control | 108%
COc1ccc2[nH]c3c4[nH]c5ccc(OC)cc5c4c4c(c3c2c1)C(=O)NC4=O | binding |  |  | 1 µM | remaining binding | 25%
C1=C/COCc2cc(ccc2OCCN2CCCC2)Nc2nccc(n2)-c2cccc(c2)COC/1 | cell-free assay |  |  | 0.1 µM | remaining signal | 39%
C[C@H]1CC[C@H](n2c3cnccc3c3cnc(Nc4ccc5c(n4)CCN(C(=O)CO)C5)nc32)CC1 | cell-free assay |  |  | 1 µM | remaining signal | 72%
C=CC(=O)N1CCC[C@@H](n2nc(-c3ccc(Oc4ccccc4)cc3)c3c(N)ncnc32)C1 | enzyme activity | inhibitor |  | 1 µM | inhibition | 10%
